Laboratory results from ChEMBL document CHEMBL4371097, “Antibacterial Aromatic Polyketides Incorporating the Unusual Amino Acid Enduracididine” (J Nat Prod, 2019).
pIC50: −log10 of the molar value. Values after ≈ are worked out from the molar mass of the structure shown. Active and inactive are the calls of the source. The rule behind the calls is not given here.

Legend:
Streptococcus pneumoniae [1] = assay: Antibacterial activity against Streptococcus pneumoniae ATCC BAA1407 after 16 hrs by agar diffusion method; type: functional
[2] = test system: Staphylococcus intermedius; assay: Antibacterial activity against Staphylococcus intermedius ATCC 29663 after 16 hrs by agar diffusion method; type: functional
Clostridioides difficile = assay: Antibacterial activity against Clostridium difficile ATCC 17858 after 16 hrs by agar diffusion method; type: functional
[3] = test system: Staphylococcus haemolyticus; assay: Antibacterial activity against multidrug-resistant Staphylococcus haemolyticus isolate 1729 after 16 hrs by agar diffusion method; type: functional
Streptococcus pyogenes = assay: Antibacterial activity against Streptococcus pyogenes isolate 49 after 16 hrs by agar diffusion method; type: functional
Cutibacterium acnes = assay: Antibacterial activity against Propionibacterium acnes ATCC 25746 after 16 hrs by agar diffusion method; type: functional
[4] = test system: Staphylococcus haemolyticus; assay: Antibacterial activity against Staphylococcus haemolyticus isolate 1730 after 16 hrs by agar diffusion method; type: functional
Staphylococcus aureus [5] = assay: Antibacterial activity against multidrug-resistant Staphylococcus aureus isolate 3797 after 16 hrs by agar diffusion method; type: functional
Streptococcus pneumoniae [6] = assay: Antibacterial activity against Streptococcus pneumoniae isolate 44 after 16 hrs by agar diffusion method; type: functional
Enterococcus faecium [7] = assay: Antibacterial activity against Vancomycin A-inducible resistant Enterococcus faecium isolate 569 after 16 hrs by agar diffusion method; type: functional
Staphylococcus aureus [8] = assay: Antibacterial activity against methicillin-resistant Staphylococcus aureus isolate 3864 after 16 hrs by agar diffusion method; type: functional
Enterococcus faecium [9] = assay: Antibacterial activity against Enterococcus faecium isolate 568 after 16 hrs by agar diffusion method; type: functional
[10] = Growth inhibition of human PANC1 cells at 90 uM after 48 hrs by MTT assay relative to control; type: cell-based; details: PANC-1 cells, read-out: GI
Staphylococcus aureus [11] = assay: Bactericidal activity against Staphylococcus aureus isolate 3797 up to 8 times MIC up to 24 hrs by time kill assay; type: functional, organism-based
Candida albicans = assay: Antifungal activity against Candida albicans after 16 hrs by agar diffusion method; type: functional, organism-based
Staphylococcus aureus [12] = assay: microbe, parasite or virus in culture; details: ATCC 29213, 16 h
Staphylococcus aureus [13] = assay: Inhibition of DNA synthesis in Staphylococcus aureus isolate 12ST assessed as reduction in 5-[3H]thymidine incorporation preincubated for 5 mins followed by 5-[3H]thymidine addition and measured after 5 mins by liquid scintillation counting method; type: functional, organism-based
Summary of the method: (§1)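 S. aureus 12ST was grown overnight in 0.2× LB, diluted 200-fold, and grown at 37 °C to OD600 0.2–0.25. Aliquots were exposed to compound for 5 min at 37 °C (0.5% DMSO maximum final). Label was then added ([6-3H]thymidine 0.15 μCi/sample; D-[6-3H]glucosamine 0.4 μCi/sample) for 5 min at 37 °C. Samples were precipitated with ice-cold 5% TCA for ≥30 min, filtered, washed, and scintillation counted.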

Staphylococcus aureus [14] = assay: microbe, parasite or virus in culture; details: ATCC 6538P, 16 h
Staphylococcus aureus [15] = assay: Inhibition of cell wall synthesis in Staphylococcus aureus isolate 12ST assessed as reduction in [3H]glucosamine hydrochloride incorporation preincubated for 5 mins followed by [3H]glucosamine hydrochloride addition and measured after 5 mins by liquid scintillation counting method; type: functional, organism-based; summary of the method: as §1
[16] = test system: Mycolicibacterium smegmatis; assay: Antibacterial activity against Mycobacterium smegmatis after 16 hrs by agar diffusion method; type: functional, organism-based
Staphylococcus aureus [17] = assay: Inhibition of RNA synthesis in Staphylococcus aureus isolate 12ST assessed as reduction in [3H]uridine incorporation up to 60 ug/ml preincubated for 5 mins followed by [3H]uridine addition and measured after 5 mins by liquid scintillation counting method; type: functional, organism-based
Summary of the method: (§2)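 S. aureus 12ST was grown overnight in 0.2× LB, diluted 200-fold and grown at 37 °C to OD600 0.2–0.25. 80 µL aliquots got medium or compound (added at 10× final) for 5 min at 37 °C. [5,6-3H]uridine 0.15 µCi or L-[5-3H]tryptophan 0.25 µCi was added for 5 min more. Samples were precipitated in ice-cold 5% TCA, filtered and scintillation-counted. DMSO ≤0.5% final.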

Bacillus subtilis = assay: Inhibition of cell wall synthesis in Bacillus subtilis BAU102 assessed as induction of beta-galactosidase activity preincubated for 120 mins followed by beta-galactosidase chromogenic substrate addition; type: functional, organism-based
HEK293 = assay: Growth inhibition of HEK293 cells after 48 hrs by MTT assay; type: cell-based; details: Homo sapiens, HEK293, 48 h
Staphylococcus aureus [18] = assay: Stimulation of protein synthesis in Staphylococcus aureus isolate 12ST assessed as increase in L-[3H]tryptophan incorporation preincubated for 5 mins followed by L-[3H]tryptophan addition and measured after 5 mins by liquid scintillation counting method; type: functional, organism-based; summary of the method: as §2
Staphylococcus aureus [19] = assay: Bactericidal activity against Staphylococcus aureus isolate 3797 at 8 times MIC up to 2 to 4 hrs by time kill assay relative to control; type: functional
Staphylococcus aureus [20] = assay: Bactericidal activity against Staphylococcus aureus ATCC 6538P up to 8 times MIC up to 24 hrs by time kill assay; type: functional, organism-based
Staphylococcus aureus [21] = assay: Bactericidal activity against Staphylococcus aureus ATCC 6538P at 8 times MIC up to 2 to 4 hrs by time kill assay relative to control; type: functional

Question: What does the source list for `CN[C@H](CC(C)C)C(=O)N[C@H]1C(=O)N[C@@H](CC(N)=O)C(=O)N[C@H]2C(=O)N[C@H]3C(=O)N[C@H](C(=O)N[C@H](C(=O)O)c4cc(O)cc(O)c4-c4cc3ccc4O)[C@H](O)c3ccc(c(Cl)c3)Oc3cc2cc(c3O[C@@H]2O[C@H](CO)[C@@H](O)[C@H](O)[C@H]2O[C@H]2C[C@](C)(N)[C@H](O)[C@H](C)O2)Oc2ccc(cc2Cl)[C@H]1O` [VANCOMYCIN]?
Answer: MIC (Streptococcus pneumoniae [1]; ATCC BAA1407, 16 h): 0.5 µg/mL (≈ 0.345 µM); MIC ([2]; NCTC 11048, 16 h): 1 µg/mL (≈ 0.69 µM); MIC (Clostridioides difficile; ATCC 17858, 16 h): 0.5 µg/mL (≈ 0.345 µM); MIC ([3]; isolate 1729, 16 h): 2 µg/mL (≈ 1.38 µM); MIC (Streptococcus pyogenes; isolate 49, 16 h): 0.25 µg/mL (≈ 0.173 µM); MIC (Cutibacterium acnes; ATCC 25746, 16 h): 0.25 µg/mL (≈ 0.173 µM); MIC ([4]; isolate 1730, 16 h): 2 µg/mL (≈ 1.38 µM); MIC (Staphylococcus aureus [5]; isolate 3797, 16 h): 8 µg/mL (≈ 5.52 µM); MIC (Streptococcus pneumoniae [6]; isolate 44, 16 h): 0.125 µg/mL (≈ 0.0863 µM); MIC (Enterococcus faecium [7]; isolate 569, 16 h): > 128 µg/mL

Question: Which results are given for GENTAMICIN?
Answer: MIC (Staphylococcus aureus [8]): > 128 µg/mL; MIC (Streptococcus pneumoniae [1]): 64 µg/mL; MIC ([2]; NCTC 11048): < 0.125 µg/mL; MIC (Clostridioides difficile): 128 µg/mL; MIC [3]: > 128 µg/mL; MIC (Enterococcus faecium [9]): 32 µg/mL; MIC (Streptococcus pyogenes): 16 µg/mL; MIC (Cutibacterium acnes): 2 µg/mL; MIC [4]: > 128 µg/mL; MIC (Staphylococcus aureus [5]): 64 µg/mL; MIC (Streptococcus pneumoniae [6]): 8 µg/mL; MIC (Enterococcus faecium [7]): 16 µg/mL

Question: For `COc1c(OC)c2c(=O)c3cc(C)n(C(CC4CN(C)C(=N)N4)C(=O)O)c(=O)c3c(=O)c2c2cc3c(=O)c4cc(O)cc(O)c4c(=O)c3c(OC)c12` (stereo unspecified), which MIC (Staphylococcus aureus [8]; isolate 3864, 16 h) is on record?
Answer: Its MIC is 0.03 µg/mL (≈ 0.0422 µM).

Question: What about the inhibition at 48 h, 90 µM [10] of the same molecule?
Answer: Its inhibition at 48 h, 90 µM is 20%.

Question: And the Activity (Staphylococcus aureus [11])?
Answer: Its Activity is “inactive”.

Question: What about the MIC (Streptococcus pneumoniae [1]; ATCC BAA1407, 16 h) of the same molecule?
Answer: Its MIC is 0.25 µg/mL (≈ 0.352 µM).

Question: What about the Activity (Candida albicans) of the same molecule?
Answer: The Activity was “inactive”.

Question: And the MIC ([2]; NCTC 11048, 16 h)?
Answer: Its MIC is 0.007 µg/mL (≈ 0.00985 µM).

Question: What about the MIC (Clostridioides difficile; ATCC 17858, 16 h) of the same molecule?
Answer: The MIC was 2 µg/mL (≈ 2.81 µM).

Question: And the MIC (Staphylococcus aureus [12])?
Answer: Its MIC is 0.0005 µg/mL (≈ 0.000704 µM).

Question: And the IC50 (Staphylococcus aureus [13])?
Answer: The IC50 was 2 µg/mL (≈ 2.81 µM).

Question: And the inhibition (Staphylococcus aureus [13])?
Answer: The inhibition was “Dose-dependent effect”.

Question: What about the MIC (Staphylococcus aureus [14]) of the same molecule?
Answer: Its MIC is 0.004 µg/mL (≈ 0.00563 µM).

Question: And the IC50 (Staphylococcus aureus [15])?
Answer: The IC50 was 5 µg/mL (≈ 7.04 µM).

Question: And the inhibition (Staphylococcus aureus [15])?
Answer: Its inhibition is “Dose-dependent effect”.

Question: What about the Activity [16] of the same molecule?
Answer: The Activity was “inactive”.

Question: And the inhibition (Staphylococcus aureus [17])?
Answer: The inhibition was “inactive”.

Question: And the inhibition (Bacillus subtilis)?
Answer: Its inhibition is “Active”.

Question: And the pIC50 (HEK293)?
Answer: Its pIC50 is 4.26.

Question: What about the Activity (Staphylococcus aureus [18]) of the same molecule?
Answer: The Activity was “Active”.

Question: What about the MIC ([3]; isolate 1729, 16 h) of the same molecule?
Answer: Its MIC is 0.015 µg/mL (≈ 0.0211 µM).

Question: What about the Activity (Staphylococcus aureus [19]) of the same molecule?
Answer: The Activity was >99.9%.

Question: And the MIC (Enterococcus faecium [9]; isolate 568, 16 h)?
Answer: The MIC was 4 µg/mL (≈ 5.63 µM).

Question: And the MIC (Streptococcus pyogenes; isolate 49, 16 h)?
Answer: The MIC was 0.5 µg/mL (≈ 0.704 µM).

Question: And the MIC (Cutibacterium acnes; ATCC 25746, 16 h)?
Answer: Its MIC is 0.25 µg/mL (≈ 0.352 µM).

Question: And the Activity (Staphylococcus aureus [20])?
Answer: Its Activity is “inactive”.

Question: And the MIC ([4]; isolate 1730, 16 h)?
Answer: Its MIC is 0.03 µg/mL (≈ 0.0422 µM).

Question: What about the MIC (Staphylococcus aureus [5]; isolate 3797, 16 h) of the same molecule?
Answer: Its MIC is 0.03 µg/mL (≈ 0.0422 µM).

Question: And the Activity (Staphylococcus aureus [21])?
Answer: Its Activity is >99.9%.

Question: What about the MIC (Streptococcus pneumoniae [6]; isolate 44, 16 h) of the same molecule?
Answer: The MIC was 0.25 µg/mL (≈ 0.352 µM).

Question: What about the MIC (Enterococcus faecium [7]; isolate 569, 16 h) of the same molecule?
Answer: The MIC was 2 µg/mL (≈ 2.81 µM).
